In ChEMBL document CHEMBL2417552, “Screen of pseudopeptidic inhibitors of human sirtuins 1-3: two lead compounds with antiproliferative effects in cancer cells” (J Med Chem, 2013):

Key:
[1] = target: T1, NAD-dependent protein deacetylase sirtuin-2 (Homo sapiens) (UniProt Q8IXJ6); assay: Inhibition of human recombinant GST-tagged SIRT2 using KI179 as substrate at 50 uM preincubated for 5 mins followed by enzyme addition measured after 1 hr by fluorescence assay relative to control
T1 sequence (whole entry): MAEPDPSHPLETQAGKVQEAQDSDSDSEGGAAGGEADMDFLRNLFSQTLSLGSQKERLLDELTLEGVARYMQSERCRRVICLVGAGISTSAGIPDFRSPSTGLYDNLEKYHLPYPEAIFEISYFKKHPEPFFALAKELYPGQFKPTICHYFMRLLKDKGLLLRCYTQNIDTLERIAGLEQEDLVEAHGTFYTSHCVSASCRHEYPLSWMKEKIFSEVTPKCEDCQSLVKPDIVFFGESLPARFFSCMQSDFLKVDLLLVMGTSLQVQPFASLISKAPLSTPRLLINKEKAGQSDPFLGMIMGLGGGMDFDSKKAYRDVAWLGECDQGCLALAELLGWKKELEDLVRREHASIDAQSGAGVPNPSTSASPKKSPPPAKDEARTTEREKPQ
In short: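 Recombinant GST-SIRT2, Fluor de Lys assay in SIRT assay buffer. Acetylated peptide KI179 at 0.7 Km (Km 198 µM) and NAD+ at 0.9 Km (reported Km 547 µM). Buffer, substrate, NAD+ and compound in DMSO preincubated 5 min at room temperature. Enzyme added to start; 1 h at 37 °C. Developer with 2 mM nicotinamide added; 45 min at 37 °C; fluorescence read. Mean ± SD, ≥3 experiments.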

[2] = target: T2, NAD-dependent protein deacetylase sirtuin-1 (Homo sapiens) (UniProt Q96EB6); conditions: at 50 µM;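 also: recombinant GST-tagged human SIRT1 enzyme assay with KI177 substrate, fluorescence read 1 h after enzyme addition, inhibition expressed relative to control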
T2 sequence (whole entry): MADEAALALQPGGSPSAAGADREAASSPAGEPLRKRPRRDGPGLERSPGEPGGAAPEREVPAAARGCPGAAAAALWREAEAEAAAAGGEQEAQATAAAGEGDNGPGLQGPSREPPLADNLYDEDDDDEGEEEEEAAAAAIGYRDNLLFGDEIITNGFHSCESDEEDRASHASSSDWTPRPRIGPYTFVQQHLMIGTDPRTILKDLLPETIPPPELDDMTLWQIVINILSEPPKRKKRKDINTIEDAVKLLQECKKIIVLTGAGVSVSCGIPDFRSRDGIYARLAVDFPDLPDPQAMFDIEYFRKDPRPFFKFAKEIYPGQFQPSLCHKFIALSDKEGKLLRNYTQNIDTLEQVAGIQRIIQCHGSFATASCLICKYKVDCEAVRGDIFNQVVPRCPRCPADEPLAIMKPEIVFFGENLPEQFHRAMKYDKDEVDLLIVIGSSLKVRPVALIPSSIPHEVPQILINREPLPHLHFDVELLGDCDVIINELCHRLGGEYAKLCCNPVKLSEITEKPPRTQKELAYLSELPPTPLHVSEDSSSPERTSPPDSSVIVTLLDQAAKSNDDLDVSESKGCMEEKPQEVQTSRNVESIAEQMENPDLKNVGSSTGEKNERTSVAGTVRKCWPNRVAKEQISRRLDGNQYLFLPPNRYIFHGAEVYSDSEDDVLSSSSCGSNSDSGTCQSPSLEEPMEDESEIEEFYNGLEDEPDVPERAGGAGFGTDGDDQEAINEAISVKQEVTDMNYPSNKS

[3] = target: T3, NAD-dependent protein deacetylase sirtuin-3, mitochondrial (Homo sapiens) (UniProt Q9NTG7); conditions: at 50 µM;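 also: recombinant His-tagged human SIRT3 with KI179 substrate, fluorescence read after 1 h, inhibition expressed relative to control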
T3 sequence (whole entry): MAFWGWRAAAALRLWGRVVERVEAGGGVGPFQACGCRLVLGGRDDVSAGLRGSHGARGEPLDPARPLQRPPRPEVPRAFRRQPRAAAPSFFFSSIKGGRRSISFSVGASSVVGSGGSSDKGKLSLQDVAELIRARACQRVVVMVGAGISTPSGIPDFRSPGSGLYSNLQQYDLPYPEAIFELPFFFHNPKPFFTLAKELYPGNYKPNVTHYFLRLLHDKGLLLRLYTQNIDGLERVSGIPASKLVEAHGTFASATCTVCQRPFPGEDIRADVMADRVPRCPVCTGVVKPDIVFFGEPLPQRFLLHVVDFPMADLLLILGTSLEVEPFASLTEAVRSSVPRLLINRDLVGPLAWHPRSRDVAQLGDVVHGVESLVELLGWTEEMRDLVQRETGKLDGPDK

Structure (SMILES): CC(=S)NCCCC[C@H](NC(=O)OCc1ccccc1)C(=O)NCCc1c[nH]c2ccc(OCc3ccccc3)cc12
- inhibition [1]: 79%
- inhibition [2]: 87%
- inhibition [3]: 68%

Structure (SMILES): CC(=S)NCCCC[C@H](NC(=O)OC(C)(C)C)C(=O)NCCc1cccnc1
- inhibition [1]: 28%
- inhibition [2]: 41%
- inhibition [3]: 24%

Structure (SMILES): CC(=S)NCCCC[C@H](NC(=O)CCCCCc1ccccc1)C(=O)NCc1ccccc1
- inhibition [1]: 71%
- inhibition [2]: 100%
- inhibition [3]: 84%

Structure (SMILES): CC(=S)NCCCC[C@H](NC(=O)[C@@H]1CCCN1C(=O)OC(C)(C)C)C(=O)NCCc1cccnc1
- inhibition [1]: 49%
- inhibition [2]: 66%
- inhibition [3]: 68%

Structure (SMILES): CC(=S)NCCCC[C@H](NC(=O)OCc1ccccc1)C(=O)NCC(=O)c1ccccc1
- inhibition [1]: 94%
- inhibition [2]: 97%
- inhibition [3]: 74%

Structure (SMILES): CC(=S)NCCCC[C@H](NC(=O)OCc1ccccc1)C(=O)Nc1ccccc1
- inhibition [1]: 81%
- inhibition [2]: 83%
- inhibition [3]: 62%

Structure (SMILES): CC(=S)NCCCC[C@H](NC(=O)OCc1ccccc1)C(=O)NCC(O)c1ccccc1 (some centres not stated)
- inhibition [1]: 54%
- inhibition [2]: 77%
- inhibition [3]: 45%

Structure (SMILES): CC(=S)NCCCC[C@H](NC(=O)OC(C)(C)C)C(=O)NCC(=O)c1ccccc1
- inhibition [1]: 87%
- inhibition [2]: 91%
- inhibition [3]: 63%

Structure (SMILES): CC(=S)NCCCC[C@H](NC(=O)OCc1ccccc1)C(=O)NCC(N)=O
- inhibition [1]: 72%
- inhibition [2]: 91%
- inhibition [3]: 77%

Structure (SMILES): CC(=S)NCCCC[C@H](NC(=O)CCCCCc1ccccc1)C(=O)NCC(=O)c1ccccc1
- inhibition [1]: 83%
- inhibition [2]: 98%
- inhibition [3]: 82%

Structure (SMILES): CC(=S)NCCCC[C@H](NC(=O)CCc1cccnc1)C(=O)Nc1ccccc1
- inhibition [1]: 39%
- inhibition [2]: 82%
- inhibition [3]: 44%

Structure (SMILES): CC(=S)NCCCC[C@H](NC(=O)OCc1ccccc1)C(=O)Nc1cccnc1
- inhibition [1]: 70%
- inhibition [2]: 84%
- inhibition [3]: 59%

Structure (SMILES): CC(=S)NCCCC[C@H](NC(=O)OCc1ccccc1)C(=O)NCCc1c[nH]c2ccccc12
- inhibition [1]: 61%
- inhibition [2]: 85%
- inhibition [3]: 46%

Structure (SMILES): CC(=S)NCCCC[C@H](NC(=O)CN(C)C)C(=O)Nc1ccccc1
- inhibition [1]: 18%
- inhibition [2]: 62%
- inhibition [3]: 16%

Structure (SMILES): CC(=S)NCCCC[C@H](NC(=O)OCc1ccccc1)C(=O)NCc1ccccc1
- inhibition [1]: 67%
- inhibition [2]: 91%
- inhibition [3]: 71%

Structure (SMILES): CC(=S)NCCCC[C@H](NC(=O)[C@@H]1CCCN1C(=O)OC(C)(C)C)C(=O)Nc1ccccc1
- inhibition [1]: 44%
- inhibition [2]: 80%
- inhibition [3]: 45%

Structure (SMILES): CC(=S)NCCCC[C@H](NC(=O)CCCc1ccccc1)C(=O)NCC(=O)c1ccccc1
- inhibition [1]: 76%
- inhibition [2]: 98%
- inhibition [3]: 72%

Structure (SMILES): CC(=S)NCCCC[C@H](NC(=O)C[C@@H]1NC(=O)[C@H](Cc2ccccc2)NC1=O)C(=O)NCC(=O)c1ccccc1
- inhibition [1]: 73%
- inhibition [2]: 96%
- inhibition [3]: 61%

Structure (SMILES): CC(=S)NCCCC[C@H](NC(=O)[C@@H]1CCCN1)C(=O)Nc1ccccc1
- inhibition [1]: 13%
- inhibition [2]: 86%
- inhibition [3]: 19%

Structure (SMILES): CC(=S)NCCCC[C@H](NC(=O)[C@@H]1CCCN1C(=O)OC(C)(C)C)C(=O)NCC(=O)c1ccccc1
- inhibition [1]: 95%
- inhibition [2]: 97%
- inhibition [3]: 76%

Structure (SMILES): CC(=S)NCCCC[C@H](NC(=O)OCc1ccccc1)C(=O)N[C@@H](C)C(N)=O
- inhibition [1]: 86%
- inhibition [2]: 96%
- inhibition [3]: 85%

Structure (SMILES): CC(=S)NCCCC[C@H](NC(=O)OCc1ccccc1)C(=O)NCCc1ccccc1
- inhibition [1]: 52%
- inhibition [2]: 72%
- inhibition [3]: 41%

Structure (SMILES): CC(=S)NCCCC[C@H](NC(=O)CCc1ccccc1)C(=O)NCC(=O)c1ccccc1
- inhibition [1]: 65%
- inhibition [2]: 96%
- inhibition [3]: 68%

Structure (SMILES): CC(=S)NCCCC[C@H](NC(=O)CCc1ccccc1F)C(=O)Nc1cccnc1
- inhibition [1]: 74%
- inhibition [2]: 94%
- inhibition [3]: 72%

Structure (SMILES): CC(=S)NCCCC[C@H](NC(=O)[C@@H]1C[C@@H](O)CN1C(=O)OCc1ccccc1)C(=O)Nc1ccccc1
- inhibition [1]: 54%
- inhibition [2]: 90%
- inhibition [3]: 69%

Structure (SMILES): CC(=S)NCCCC[C@H](NC(=O)CCCCCCc1ccccc1)C(=O)NCc1ccccc1
- inhibition [1]: 74%
- inhibition [2]: 99%
- inhibition [3]: 87%

Structure (SMILES): CC(=S)NCCCC[C@H](NC(=O)[C@@H]1C[C@@H](O)CN1C(=O)OCc1ccccc1)C(=O)NCc1ccccc1
- inhibition [1]: 87%
- inhibition [2]: 97%
- inhibition [3]: 93%

Structure (SMILES): CC(=S)NCCCC[C@H](NC(=O)CCc1ccccc1)C(=O)Nc1cccnc1
- inhibition [1]: 21%
- inhibition [2]: 83%
- inhibition [3]: 39%

Structure (SMILES): CC(=S)NCCCC[C@H](NC(=O)CCc1cccnc1)C(=O)NCC(=O)c1ccccc1
- inhibition [1]: 58%
- inhibition [2]: 95%
- inhibition [3]: 62%
